An excerpt weighted towards active compounds, which were near 2.3% of everything screened.
TWEAK Fn14 block = blocks TWEAK-Fn14 interaction in a reporter cell assay | actives 2% (n = 360,000) | AID 1159606 | inhibition, % at 10 µM | TWEAK-stimulated Fn14 reporter cells, luciferase luminescence, 8 h; in the data active means inhibition above about 50%
FN deposit inh = fibronectin deposition inhibition | AH1F fibroblasts, Alexa488-fibronectin deposition fluorescence, overnight | inhibition, % at 12.6 µM | actives 0.086% (n = 350,000);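 active means mean inhibition across replicates of 30% or more, regardless of how many single replicates reach that level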;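 further: positive control wells lacked labelled fibronectin entirely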
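test system = AH1F fibroblasts assembling fluorescent fibronectin matrix | quantity = 10000 AH1F cells per well | buffer or medium = DMEM plus 2% serum, read in PBS | doses = single dose, pinned | incubation = 1 h cell attachment, overnight exposure to compound and label | detection = fluorescence at 485 nm excitation, 525 nm emission | read-out basis = inhibition from reduced deposited-fibronectin fluorescence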
EWS-Fli block = EWS/Fli transcriptional activity inhibition. A673 NR0B1-luciferase reporter, viability-normalised. inhibition, % at 12.6 µM. actives 0.67% (n = 350,000);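 active means mean inhibition of at least 50% after viability correction, with every replicate also passing that limit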;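 further: firefly luciferase signal divided by Alamar Blue viability fluorescence both relative to DMSO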
LGR2 antag = blocks bursicon-induced cAMP signaling via Drosophila LGR2; HEK293 LGR2, CRE-luciferase, bursicon-stimulated, 4 h; inhibition, % at 9.99 µM; actives 0.35% (n = 380,000);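 active means drop in luminescence signal, shown as inhibition above about 50% in the replicate tests, limit read from the data, passing the limit was not always enough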;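 further: agonist challenge used bursicon conditioned medium at about half maximal strength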
TROY signal inh = TROY signaling inhibition. actives 0.98% (n = 360,000). Q293 LMP1-TROYcd NF-kB luciferase reporter, 4 h. inhibition, % at 10 µM;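 active means compounds whose plate-normalised and pattern-corrected inhibition of the luciferase reporter signal at the single screening dose is 50% or more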
XiGFP reactiv = activators of X-chromosome reactivation in mouse fibroblasts; XiGFP mouse fibroblasts, % GFP-positive cells imaging, 3 d; cells co-treated with 5-aza-dC sensitizer; scaled so ellipticine positive control = 100%; activation, % at 7.58 µM; AID 743238; actives 0.055% (n = 360,000);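 active means mean normalized replicate activation at least 10% and every replicate at or above 10%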;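 further: 0% = median of on-plate neutral control wells and 100% = ellipticine 6 µM median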
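assay system = SV40-immortalized XiGFP fibroblast cells, line 68-5-11 | buffer or medium = DMEM plus 5-aza-dC sensitizer | doses = single-point pinned compound dosing | times = 3-day compound exposure, then 15 min fixation at room temperature | benchmarks = positive control ellipticine, 6 µM final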
Starred values were filed as active, the others as inactive; . = not tested or not shown.

SMILES	TWEAK Fn14 block	FN deposit inh	EWS-Fli block	LGR2 antag	TROY signal inh	XiGFP reactiv
COc1ccc(N2C(=S)N(C(=O)c3ccccc3)C(=Nc3ccccc3)C2=Nc2ccccc2)cc1	75*	-6	.	.	25	.
Cc1cc(NC(=O)C2CC(=O)N(c3cccc(C)c3C)C2)no1 (stereo unspecified)	2	5	0	-13	-20	0
O=C(CNc1cccc([N+](=O)[O-])c1)N/N=C/c1ccc([N+](=O)[O-])o1	16	16	26	.	-5	0
COc1cccc(NC(=O)N[C@@H]2C=C[C@H](CC(=O)N3CCOCC3)O[C@@H]2CO)c1	.	-15	.	-11	.	0
COc1cccc(C(=O)Nc2sc3c(c2C#N)CCN(C(C)=O)C3)c1	9	.	60*	14	-15	0
O=C(Nc1c(F)cccc1F)c1cnc(N2CCN(c3ccccn3)CC2)c2ccccc12	60*	12	.	.	36	.
CC(C)(C)NC(=O)COC(=O)c1ccccc1Nc1ccc(SC(F)F)cc1	55*	-2	.	-29	27	0
Cc1cc(Sc2ccc([N+](=O)[O-])cn2)ccc1Br	-20	-16	0	-14	-20	0
COC(=O)[C@@H]1[C@@H](CO)[C@@H]2Cn3c(ccc(-c4ccncc4)c3=O)[C@@H]2N1Cc1ccccc1F	.	-4	8	-6	.	0
O=C(Cc1cccc2ccccc12)Nc1ccc(-c2cc3ccccc3oc2=O)cc1	-12	.	.	.	58*	.
CS(=O)(=O)c1ccc(NC(=O)C2CC(=O)N(c3ccc4c(c3)OCCO4)C2)cc1 (stereo unspecified)	0	1	0	8	13	0
CCOC(=O)C1CCN(c2ncnc3c2cnn3-c2ccc(Cl)cc2)CC1	52*	.	.	-33	-1	.
C[C@H](CO)N1C[C@H](C)[C@H](CN(C)C(=O)CCC(F)(F)F)OCCCC[C@H](C)Oc2ccc(NC(=O)c3ccccc3)cc2C1=O	.	-3	3	11	.	0
COCC(=O)Nc1ccc2c(c1)C(=O)N(C)[C@@H]1CC[C@@H](CC(=O)NCc3ccccc3Cl)O[C@H]1CO2	.	38*	9	-3	.	0
Cc1ccc(OCc2nn3c(-c4ccco4)nnc3s2)cc1	-22	.	.	.	-23	.
COCCn1c(C)cc(C(=O)COC(=O)c2ccc[nH]c2=O)c1C	71*	2	.	21	59*	0
CCCCc1ccc(-c2ccc(Br)cc2)nc1	1	.	31	34	1	.
COCCNC(=O)C[C@H]1CC[C@@H]2[C@H](COc3ccc(NC(=O)Cc4ccccc4)cc3C(=O)N2C)O1	.	-15	-3	2	.	0
COc1cc(NCCCCCCCN)c2ncccc2c1	97*	.	.	.	-7	.
C[C@@H]1COCn2nncc2CC[C@H](C)C(=O)N1	.	-1	.	.	.	0
O=C(Nc1ccc([N+](=O)[O-])cc1)Nc1nc(-c2ccc(Cl)s2)cs1	67*	-5	41	49	54*	1
Nc1n[nH]c2c1C1(CCCCC1)Cc1ccccc1-2	-17	11	.	.	4	.
CCOc1ccc(C(c2c(NC(=O)c3ccco3)sc(C)c2C)N2CCOCC2)cc1 (stereo unspecified)	66*	2	13	22	12	0
COc1cccc(NC(=O)/C=C/c2ccco2)c1	-5	-8	-88	-89	-24	0
COc1ccccc1-n1cnc2cc(NCc3ccccn3)ccc21	52*	-2	.	.	56*	.
SMILES	TWEAK Fn14 block	FN deposit inh	EWS-Fli block	LGR2 antag	TROY signal inh	XiGFP reactiv
O=C(C#Cc1ccccc1)Nc1cccc(F)c1	70*	-4	22	-81	-1	0
O=C(O)C1CCCCC1C(=O)N1CC=C(c2ccccc2)CC1 (stereo unspecified)	80*	.	.	30	68*	.
O=C(NC(=S)Nc1ccc(S(=O)(=O)NC2CCCCC2)cc1)c1cccs1	53*	0	27	3	17	0
Cc1cc(C=C2C(=O)c3ccccc3C2=O)c(C)n1-c1ccc(C(=O)O)cc1	-12	7	4	-42	6	0
O=C(NCCc1ccc(Cl)cc1)c1ccc2c(c1)OCCO2	54*	-2	-6	58*	0	0
Cc1nn(C(C)(C)C)c(C)c1/C=N/OC(=O)Nc1ccc(Cl)c(Cl)c1	105*	0	9	.	87*	0
O=C(C#Cc1ccccc1)c1cccc([N+](=O)[O-])c1	48	.	67*	-7	17	.
O=C(COc1ccccc1Cl)Nc1nc(-c2ccncc2)cs1	53*	1	-7	26	37	0
CC(C)CNC(=O)c1ccccc1NC(=O)CN(c1ccc2c(c1)OCCO2)S(C)(=O)=O	90*	.	.	-3	21	.
C[C@@H]1CN([C@H](C)CO)C(=O)c2cc(N(C)C)ccc2O[C@@H]1CN(C)S(=O)(=O)c1ccc(F)cc1	.	-4	-6	-5	.	0
O=S(=O)(Nc1ccccc1)c1cccc2nsnc12	15	-1	8	2	7	0
Nn1c(-c2cccs2)nc2sc3c(c2c1=O)CCCC3	29	.	.	-53	-19	.
CCNC(=O)C1(C)CCN(C(=O)c2ccc(F)cc2Cl)C1 (stereo unspecified)	89*	1	-9	2	2	0
Cc1ccc(S(=O)(=O)Nc2ccc3c(c2)C(=O)N([C@@H](C)CO)C[C@@H](C)[C@@H](CN(C)C)OCCCC[C@@H](C)O3)cc1	.	-4	-2	0	.	0
COc1ccc2c(c1)c1ccc3c(c1n2C)C(=O)C=CC3=O	3	0	60*	-2	30	0
Cc1ccsc1/C=C/c1ccc2cccc(O)c2n1	-5	.	.	.	-55	.
COc1ccc(/C=C2\SC(=S)N(CCCC(=O)NC34CC5CC(CC(O)(C5)C3)C4)C2=O)cc1	.	.	32	.	.	.
Cc1nn(-c2ccccc2)c(Cl)c1C(=O)N1CCN(c2ncnc3c2cnn3-c2ccccc2)CC1	106*	.	.	.	85*	.
C[C@@H]1CCCCO[C@@H](CN(C)C(=O)NC2CCCCC2)[C@@H](C)CN([C@H](C)CO)C(=O)c2cc(NS(=O)(=O)c3cccs3)ccc2O1	.	.	-22	-10	.	-1
O=C(CNC(=O)c1ccc(Br)cc1)c1ccccc1	0	-2	-8	.	-46	0
COc1ccc(CCNc2oc(COc3ccccc3F)nc2C#N)cc1OC	3	.	.	.	26	.
Cc1cc(C)cc(C(=O)NC(=S)Nc2ccc(-c3cc4ccccc4oc3=O)cc2)c1	44	0	.	5	57*	0

Compound activity deposited in PubChem by several laboratories.
